We go through eight compounds from ChEMBL document CHEMBL1212840, “Lysine N(epsilon)-trimethylation, a tool for improving the selectivity of antimicrobial peptides” (J Med Chem, 2010).

A short description of data set [1]: Selectivity index, ratio of IC50 for sheep erythrocyte to LC50 for Leishmania pifanoi MHOM/VE/60/LTrod amastigotes. The gist of the method: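 SI = HC50/LC50. HC50 comes from sheep erythrocytes (2 × 10^7 cells/mL in Hank's, 4 h, 37 °C, hemoglobin at 550 nm, 0.1% Triton X-100 as full lysis). For LC50, L. pifanoi axenic amastigotes at 2 × 10^7/mL in Hank's + 20 mM glucose get peptide for 4 h at 32 °C. An aliquot is then regrown in complete medium for 96 h at 32 °C.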

Data set [2] in a line: Toxicity in sheep erythrocyte assessed as hemolysis. The data set is classed as cell-based, Ovis aries. The following applies: sheep erythrocytes. The gist of the method:
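Washed sheep erythrocytes at 2 107 cells/mL in Hank's medium were exposed to peptide for 4 h at 37 °C, then spun (5 min, 4 °C). Hemoglobin in the supernatant was read at 550 nm. HC50 is the peptide concentration releasing 50% of the hemoglobin freed by 0.1% Triton X-100.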

Data set [3] can be described thus: Selectivity index, ratio of IC50 for sheep erythrocyte to LC50 for Leishmania donovani MHOM/SD/001S-2D promastigotes. In short, it runs like this: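 SI = HC50/LC50. For HC50, washed sheep erythrocytes at 2 × 10^7 cells/mL in Hank's are exposed to peptide for 4 h at 37 °C. Hemoglobin in the supernatant is read at 550 nm; 0.1% Triton X-100 gives full lysis, and HC50 is 50% release.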

The test system of data set [4] is Staphylococcus aureus. Description: Antimicrobial activity against Staphylococcus aureus CECT 240 by turbidimetry. In kind it is functional.
Data set [5] relates to Leishmania pifanoi. Description: Antileishmanial activity against Leishmania pifonoi MHOM/VE/60/LTrod amastigotes after 4 hrs by MTT assay.
The test system of data set [6] is Leishmania pifanoi. The experiment in a line: Antileishmanial activity against Leishmania pifonoi MHOM/VE/60/LTrod promastigotes after 72 hrs by MTT assay. In kind it is functional, organism-based.
Data set [7] deals with Leishmania donovani. Description: Antileishmanial activity against Leishmania donovani MHOM/SD/001S-2D promastigotes after 4 hrs by MTT assay.
The nature of data set [8]: Selectivity index, ratio of HC50 for sheep erythrocyte to MIC50 for Staphylococcus aureus CECT 240. The data set is classed as functional.
The test system of data set [9] is Acinetobacter baumannii. Description: Antimicrobial activity against Acinetobacter baumannii ATCC 19606 ATCC 19606 by turbidimetry. In kind it is functional.
Data set [10] in a line: Selectivity index, ratio of HC50 for sheep erythrocyte to MIC50 for Acinetobacter baumannii ATCC 19606 ATCC 19606. The data set is classed as functional.
The test system of data set [11] is Leishmania donovani. The experiment in a line: Antileishmanial activity against Leishmania donovani MHOM/SD/001S-2D promastigotes after 72 hrs by MTT assay. In kind it is functional, organism-based. The gist of the method:
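L. donovani promastigotes (strain MHOM/SD/00/1S-2D) are harvested at late exponential phase and washed in Hank's + 20 mM D-glucose, pH 7.2. They are treated with peptide at 2 × 10^7 parasites/mL for 4 h at 26 °C. A 20 μL aliquot then goes into complete medium for 72 h at 26 °C to let survivors proliferate. LC50 is 50% inhibition of proliferation. Triplicates, repeated at least twice.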

Square brackets hold non-standard residues; d marks the D form. Peptide text beside a SMILES is read from it. Lys(Me3) = C[N+](C)(C)CCCC[C@H](N)C(=O)O

Turning to `CC[C@H](C)[C@H](NC(=O)[C@H](CCCC[N+](C)(C)C)NC(=O)[C@H](CCCCN)NC(=O)[C@H](Cc1ccccc1)NC(=O)[C@H](CC(C)C)NC(=O)[C@H](CCCCN)NC(=O)[C@H](Cc1c[nH]c2ccccc12)NC(=O)[C@@H](N)CCCCN)C(=O)NCC(=O)N[C@@H](C)C(=O)N[C@H](C(=O)N[C@@H](CC(C)C)C(=O)N[C@@H](CCCCN)C(=O)N[C@H](C(=O)N[C@@H](CC(C)C)C(N)=O)C(C)C)C(C)C.[Cl-]` (H-KWKLFK[Lys(Me3)]IGAVLKVL-NH2), the “Selectivity Index” value in [1] amounted to 13.5; in data set [3] it was 71.3; in data set [8] it was 22.8; in [10], 86.3. Besides, the HC50 in data set [2] was 164 µM. The MIC50 stood at 7.2 µM in data set [4] and 1.9 µM in data set [9]. For the same compound, the IC50 is 11.4 µM in data set [5] and 3.7 µM in data set [7]. The results for the median lethal concentration (LC50) in [6] and in data set [11] were 12.1 µM and 2.3 µM, respectively.
Take `CC[C@H](C)[C@H](NC(=O)[C@H](CCCCN)NC(=O)[C@H](CCCCN)NC(=O)[C@H](Cc1ccccc1)NC(=O)[C@H](CC(C)C)NC(=O)[C@H](CCCC[N+](C)(C)C)NC(=O)[C@H](Cc1c[nH]c2ccccc12)NC(=O)[C@@H](N)CCCCN)C(=O)NCC(=O)N[C@@H](C)C(=O)N[C@H](C(=O)N[C@@H](CC(C)C)C(=O)N[C@@H](CCCCN)C(=O)N[C@H](C(=O)N[C@@H](CC(C)C)C(N)=O)C(C)C)C(C)C.[Cl-]` (H-KW[Lys(Me3)]LFKKIGAVLKVL-NH2): the “Selectivity Index” value came out at 10.4 in [1], 27.6 in data set [3], 35.7 in data set [8] and 50.3 in [10]. In data set [2], the HC50 worked out at 85.6 µM. For the same compound, the figures for the MIC50 in data set [4] and in [9] were 2.4 µM and 1.7 µM, respectively. The values for the IC50 in data set [5] and in data set [7] were 9.4 µM and 3.3 µM, respectively. Also, the LC50 in [6] was 8.2 µM; in [11], 3.1 µM.
Consider `CC[C@H](C)[C@H](NC(=O)[C@H](CCCC[N+](C)(C)C)NC(=O)[C@H](CCCC[N+](C)(C)C)NC(=O)[C@H](Cc1ccccc1)NC(=O)[C@H](CC(C)C)NC(=O)[C@H](CCCC[N+](C)(C)C)NC(=O)[C@H](Cc1c[nH]c2ccccc12)NC(=O)[C@@H](N)CCCC[N+](C)(C)C)C(=O)NCC(=O)N[C@@H](C)C(=O)N[C@H](C(=O)N[C@@H](CC(C)C)C(=O)N[C@@H](CCCC[N+](C)(C)C)C(=O)N[C@H](C(=O)N[C@@H](CC(C)C)C(N)=O)C(C)C)C(C)C` (H-[Lys(Me3)]W[Lys(Me3)]LF[Lys(Me3)][Lys(Me3)]IGAVL[Lys(Me3)]VL-NH2), for which the HC50 in data set [2] was > 200 µM. The MIC50 in data set [4] and in data set [9] was > 30 µM each time. Further, the IC50 in data set [5] and in data set [7] was > 50 µM throughout. Also, the LC50 in data set [6] and in data set [11] was > 50 µM throughout.
In the case of H-KWKLFKKIGAVLKVL-NH2, the “Selectivity Index” value in data set [1] came out at 8.9; in data set [3] it was 26.8; in data set [8] it was 13.8; in data set [10] it was 36.5. The HC50 in [2] amounted to 40.2 µM. For the same compound, the MIC50 turned out to be 2.9 µM in data set [4] and 1.1 µM in [9]. For the same compound, the IC50 in [5] was found to be 4.3 µM; in [7], 1.8 µM. Moreover, the LC50 in data set [6] is 4.5 µM; in [11], 1.5 µM.
Turning to `CC[C@H](C)[C@H](NC(=O)[C@H](CCCCN)NC(=O)[C@H](CCCCN)NC(=O)[C@H](Cc1ccccc1)NC(=O)[C@H](CC(C)C)NC(=O)[C@H](CCCC[N+](C)(C)C)NC(=O)[C@H](Cc1c[nH]c2ccccc12)NC(=O)[C@@H](N)CCCC[N+](C)(C)C)C(=O)NCC(=O)N[C@@H](C)C(=O)N[C@H](C(=O)N[C@@H](CC(C)C)C(=O)N[C@@H](CCCCN)C(=O)N[C@H](C(=O)N[C@@H](CC(C)C)C(N)=O)C(C)C)C(C)C.[Cl-].[Cl-]` (H-[Lys(Me3)]W[Lys(Me3)]LFKKIGAVLKVL-NH2), the “Selectivity Index” value in data set [1] is recorded as 4.2; in [3] it was 6.7; in data set [8] it was 13.1; in data set [10] it was 30. Further, the HC50 in [2] turned out to be 105 µM. Further, the MIC50 in [4] came to 8 µM; in data set [9], 3.5 µM. The values for the IC50 in data set [5] and in data set [7] were 16.2 µM and 12.8 µM, respectively. The values for the median lethal concentration (LC50) in [6] and in [11] were 24.8 µM and 15.5 µM, respectively.
As to `CC[C@H](C)[C@H](NC(=O)[C@H](CCCCN)NC(=O)[C@H](CCCCN)NC(=O)[C@H](Cc1ccccc1)NC(=O)[C@H](CC(C)C)NC(=O)[C@H](CCCCN)NC(=O)[C@H](Cc1c[nH]c2ccccc12)NC(=O)[C@@H](N)CCCCN)C(=O)NCC(=O)N[C@@H](C)C(=O)N[C@H](C(=O)N[C@@H](CC(C)C)C(=O)N[C@@H](CCCC[N+](C)(C)C)C(=O)N[C@H](C(=O)N[C@@H](CC(C)C)C(N)=O)C(C)C)C(C)C.[Cl-]` (H-KWKLFKKIGAVL[Lys(Me3)]VL-NH2), the “Selectivity Index” value was 13.5 in [1], 63 in [3], 35.8 in data set [8] and 74.9 in [10]. Further, the HC50 in [2] worked out at 157 µM. In addition, the MIC50 was determined as 4.4 µM in data set [4] and 2.1 µM in [9]. Besides, the concentration for half-maximal inhibition (IC50) in [5] came to 10.1 µM; in data set [7], 3.5 µM. The LC50 amounted to 11.6 µM in [6] and 2.5 µM in data set [11].
As to `CC[C@H](C)[C@H](NC(=O)[C@H](CCCCN)NC(=O)[C@H](CCCCN)NC(=O)[C@H](Cc1ccccc1)NC(=O)[C@H](CC(C)C)NC(=O)[C@H](CCCCN)NC(=O)[C@H](Cc1c[nH]c2ccccc12)NC(=O)[C@@H](N)CCCC[N+](C)(C)C)C(=O)NCC(=O)N[C@@H](C)C(=O)N[C@H](C(=O)N[C@@H](CC(C)C)C(=O)N[C@@H](CCCCN)C(=O)N[C@H](C(=O)N[C@@H](CC(C)C)C(N)=O)C(C)C)C(C)C.[Cl-]` (H-[Lys(Me3)]WKLFKKIGAVLKVL-NH2), the “Selectivity Index” value in data set [1] is reported as 12; in data set [3], 27.6; in [8] it was 22.7; in [10] it was 59.4. For the same compound, the HC50 in data set [2] was found to be 77.2 µM. In addition, the MIC50 in [4] worked out at 3.4 µM; in data set [9] it was 1.3 µM. Besides, the IC50 worked out at 6 µM in [5] and 3.9 µM in [7]. Also, the median lethal concentration (LC50) in data set [6] was determined as 6.4 µM; in data set [11], 2.8 µM.
In the case of `CC[C@H](C)[C@H](NC(=O)[C@H](CCCC[N+](C)(C)C)NC(=O)[C@H](CCCC[N+](C)(C)C)NC(=O)[C@H](Cc1ccccc1)NC(=O)[C@H](CC(C)C)NC(=O)[C@H](CCCCN)NC(=O)[C@H](Cc1c[nH]c2ccccc12)NC(=O)[C@@H](N)CCCCN)C(=O)NCC(=O)N[C@@H](C)C(=O)N[C@H](C(=O)N[C@@H](CC(C)C)C(=O)N[C@@H](CCCCN)C(=O)N[C@H](C(=O)N[C@@H](CC(C)C)C(N)=O)C(C)C)C(C)C.[Cl-].[Cl-]` (H-KWKLF[Lys(Me3)][Lys(Me3)]IGAVLKVL-NH2), the “Selectivity Index” value in data set [1] is 4.9; in [3], 25.3; in data set [8], 12.5; in data set [10] it was 51.5. Further, in data set [2], the HC50 came out at 134 µM. Further, the results for the MIC50 in data set [4] and in [9] were 10.7 µM and 2.6 µM, respectively. Besides, the IC50 stood at 9.2 µM in data set [5] and 6.1 µM in [7]. Also, the LC50 in data set [6] was 27 µM; in data set [11], 5.3 µM.
